The target of data set [1] is T1, Tyrosine-protein phosphatase non-receptor type 11 (Homo sapiens, UniProt Q06124).
T1 sequence (Q06124 whole entry): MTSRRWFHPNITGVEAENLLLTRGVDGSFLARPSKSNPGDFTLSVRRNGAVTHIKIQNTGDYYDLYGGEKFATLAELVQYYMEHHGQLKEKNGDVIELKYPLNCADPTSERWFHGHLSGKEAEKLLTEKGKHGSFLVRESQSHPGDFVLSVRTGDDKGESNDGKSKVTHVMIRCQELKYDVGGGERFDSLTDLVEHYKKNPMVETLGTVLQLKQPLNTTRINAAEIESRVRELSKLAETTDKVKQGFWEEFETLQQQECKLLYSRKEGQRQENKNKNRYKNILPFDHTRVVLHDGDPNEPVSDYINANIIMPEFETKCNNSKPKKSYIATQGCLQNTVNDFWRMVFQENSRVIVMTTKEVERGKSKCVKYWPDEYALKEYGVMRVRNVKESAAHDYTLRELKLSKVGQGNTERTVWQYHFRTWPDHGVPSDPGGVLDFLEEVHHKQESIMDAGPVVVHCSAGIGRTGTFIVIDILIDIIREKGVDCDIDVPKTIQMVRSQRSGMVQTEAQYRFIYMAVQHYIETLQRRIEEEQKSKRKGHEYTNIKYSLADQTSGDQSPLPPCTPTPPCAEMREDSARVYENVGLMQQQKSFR
Briefly: Inhibition of wild type recombinant human SHP2 using H-Glu-Phe-pTyr-Ala-Glu-Val-Gly-Arg-Ser-Pro-Pro-Asp-Pro-Ala-Lys as substrate preincubated for 30 mins followed by substrate addition and measured after 30 mins by Malachite Green-reagent based assay. A digest of the protocol: (§1)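 Full-length SHP2 or SHP1 (0.1 µg) preincubated with compound 30 min at room temperature in 25 mM Tris-HCl pH 7.4, 50 mM NaCl, 5 mM DTT, 2.5 mM EDTA. Phospho-peptide substrate added to 50 µM final; 30 min at 30 °C. Released phosphate read by Malachite Green at OD620. IC50 from six concentrations; three experiments.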

Data set [2] addresses Tyrosine-protein phosphatase non-receptor type 6 (Homo sapiens, UniProt P29350). The data set is described as follows: Inhibition of wild type recombinant human SHP1 using H-Glu-Phe-pTyr-Ala-Glu-Val-Gly-Arg-Ser-Pro-Pro-Asp-Pro-Ala-Lys as substrate preincubated for 30 mins followed by substrate addition and measured after 30 mins by Malachite Green-reagent based assay. An outline of the steps: as §1

For data set [3], the target named is T1, Tyrosine-protein phosphatase non-receptor type 11. The data set is described as follows: Binding affinity to full length wild type His-tagged SHP2 (unknown origin) by MST assay. A digest of the protocol:
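His-tagged SHP2 (200 nM) in 50 mM Tris-HCl pH 8.0, 10 mM NaCl, 0.005% Tween 20, labelled with red-tris-NTA dye. Mixed 1:1 with a 15-step 2-fold dilution series from 600 µM made in PBS/0.005% Tween 20. MST run at 50% power with red filter; one-site fit gives Kd. Mean ± SD of three experiments.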

Data set [4] relates to MEF. Briefly: Growth inhibition of PTPN11-depleted MEF at 6 uM after 24 to 72 hrs by cell proliferation-based assay. Conditions: mouse. An outline of the steps:
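Ptpn11 fl/fl and Ptpn11 +/+ MEFs, both Ade-Cre+, infected with adeno-Cre, then given 6 µM compound or DMSO. Growth measured at 24, 48 and 72 h by One Solution proliferation assay. SHP2 loss confirmed by immunoblot. Triplicates from one of three experiments.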

The subject of data set [5] is NCI-H661. Briefly: Induction of apoptosis in human NCI-H661 cells assessed as viable cells at 10 uM after 24 hrs by Annexin V/FITC-staining based FACS analysis (reference value: 86.9%). Type of data set: functional. Particulars: NCI-H661, 24 h, read-out: Activity.
Data set [6] deals with NCI-H661. Briefly: Induction of apoptosis in human NCI-H661 cells assessed as early apoptotic cells at 10 uM after 24 hrs by Annexin V/FITC-staining based FACS analysis (reference value: 5%). It counts as functional.
Data set [7] deals with NCI-H661. Briefly: Induction of apoptosis in human NCI-H661 cells assessed as late apoptotic cells at 10 uM after 24 hrs by Annexin V/FITC-staining based FACS analysis (reference value: 3.5%). Type of data set: functional.
For data set [8], the system named is NCI-H661. The data set is described as follows: Induction of apoptosis in human NCI-H661 cells assessed as necrotic cells at 10 uM after 24 hrs by Annexin V/FITC-staining based FACS analysis (reference value: 4.6%). Type of data set: functional.
Data set [9] concerns NCI-H661. The data set is described as follows: Induction of apoptosis in human NCI-H661 cells assessed as viable cells at 20 uM after 24 hrs by Annexin V/FITC-staining based FACS analysis (reference value: 86.9%). It counts as functional. Conditions: NCI-H661, 24 h, read-out: Activity.
Data set [10] concerns NCI-H661. The data set is described as follows: Induction of apoptosis in human NCI-H661 cells assessed as early apoptotic cells at 20 uM after 24 hrs by Annexin V/FITC-staining based FACS analysis (reference value: 5%). Type of data set: functional.
The subject of data set [11] is NCI-H661. Briefly: Induction of apoptosis in human NCI-H661 cells assessed as late apoptotic cells at 20 uM after 24 hrs by Annexin V/FITC-staining based FACS analysis (reference value: 3.5%). Type of data set: functional.
In data set [12] the test system is NCI-H661. Briefly: Induction of apoptosis in human NCI-H661 cells assessed as necrotic cells at 20 uM after 24 hrs by Annexin V/FITC-staining based FACS analysis (reference value: 4.6%). It counts as functional.
The target in data set [13] is T1, Tyrosine-protein phosphatase non-receptor type 11. Briefly: Inhibition of recombinant full length human GST-tagged SHP2 PTP domain using phospho-peptide as substrate pre-incubated for 30 mins before substrate addition and measured after 30 mins.
In data set [14] the target is Tyrosine-protein phosphatase non-receptor type 11 (Homo sapiens, UniProt Q06124, E76K). Briefly: Inhibition of recombinant full length human GST-tagged SHP2 E76K mutant using phospho-peptide as substrate pre-incubated for 30 mins before substrate addition and measured after 30 mins.
Chain of Tyrosine-protein phosphatase non-receptor type 11 (Homo sapiens, UniProt Q06124, E76K) (Q06124 as listed by the source E76K): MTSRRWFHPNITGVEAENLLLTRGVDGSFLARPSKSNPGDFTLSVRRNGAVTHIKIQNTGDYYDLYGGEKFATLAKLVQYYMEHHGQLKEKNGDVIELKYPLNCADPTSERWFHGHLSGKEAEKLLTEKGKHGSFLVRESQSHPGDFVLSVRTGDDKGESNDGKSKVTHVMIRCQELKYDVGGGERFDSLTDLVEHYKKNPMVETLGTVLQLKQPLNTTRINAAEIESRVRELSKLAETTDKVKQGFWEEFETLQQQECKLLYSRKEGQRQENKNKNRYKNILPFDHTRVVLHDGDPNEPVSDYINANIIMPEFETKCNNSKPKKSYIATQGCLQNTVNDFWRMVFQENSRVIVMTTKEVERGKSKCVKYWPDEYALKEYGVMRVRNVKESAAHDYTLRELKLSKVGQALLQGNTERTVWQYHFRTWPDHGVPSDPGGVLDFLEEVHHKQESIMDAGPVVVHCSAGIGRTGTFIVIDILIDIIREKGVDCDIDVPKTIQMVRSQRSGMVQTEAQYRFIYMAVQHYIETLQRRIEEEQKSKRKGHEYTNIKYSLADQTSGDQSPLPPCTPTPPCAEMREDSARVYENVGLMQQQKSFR

Chain of Tyrosine-protein phosphatase non-receptor type 6 (P29350 whole entry): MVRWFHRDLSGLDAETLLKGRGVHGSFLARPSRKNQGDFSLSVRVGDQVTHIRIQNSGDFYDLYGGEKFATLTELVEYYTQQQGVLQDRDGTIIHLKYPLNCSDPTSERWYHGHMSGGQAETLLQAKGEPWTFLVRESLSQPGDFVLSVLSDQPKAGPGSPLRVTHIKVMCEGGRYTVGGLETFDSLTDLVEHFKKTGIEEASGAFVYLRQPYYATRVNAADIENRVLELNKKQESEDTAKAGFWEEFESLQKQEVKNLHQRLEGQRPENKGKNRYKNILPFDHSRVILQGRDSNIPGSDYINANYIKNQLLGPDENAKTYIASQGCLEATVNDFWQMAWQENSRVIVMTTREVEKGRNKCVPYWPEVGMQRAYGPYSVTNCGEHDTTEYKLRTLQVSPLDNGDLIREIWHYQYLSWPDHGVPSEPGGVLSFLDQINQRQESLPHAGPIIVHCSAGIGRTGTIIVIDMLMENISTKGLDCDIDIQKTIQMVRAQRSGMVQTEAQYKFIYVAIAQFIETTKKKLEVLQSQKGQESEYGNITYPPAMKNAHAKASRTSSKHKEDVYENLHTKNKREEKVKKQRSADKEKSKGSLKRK

With `CCOc1cc(O)c(C(=O)/C=C/c2ccc(Cl)cc2Cl)cc1CN1CCC=C(n2c(=O)[nH]c3ccccc32)C1`, the IC50 in [1] was determined as 9.8 µM; in data set [2] it was 72.7 µM; in data set [13] it was 20.9 µM; in data set [14], 7.67 µM. For the same molecule, the Kd in [3] was 69 µM. Also, the Activity entry was “Non-Toxic” in data set [4]; 9.7% in [6]; 7.3% in data set [7]; 6.2% in data set [8]; 12.6% in [10]; 21% in data set [11]. Further, in data set [12], the Activity was 8.9%. The viability at 10 µM in data set [5] was 76.8%. The viability at 20 µM in [9] was 57.6%.

(Values after ChEMBL document CHEMBL4422612, “Small Molecule Inhibitor that Stabilizes the Autoinhibited Conformation of the Oncogenic Tyrosine Phosphatase SHP2” (J Med Chem, 2019).)
